Measurements from ChEMBL document CHEMBL1649579, “A novel tryptophanyl-tRNA synthetase gene confers high-level resistance to indolmycin” (2009).
Values after ≈ are worked out from the molar mass of the structure shown.

Columns and labels:
Type in all cases: functional
Streptomyces coelicolor [1] = experiment: Antimicrobial activity against wild-type Streptomyces coelicolor after 48 hrs
Outline: (§1)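 Indolmycin MIC on Difco nutrient agar containing the indicated indolmycin concentrations. Spores are grown at 30C for 48 h. MIC is the lowest indolmycin concentration that prevents growth after 2 days.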

Streptomyces coelicolor [2] = experiment: Antimicrobial activity against trpRS1 deficient Streptomyces coelicolor B725 after 48 hrs; details: B725, 48 h; outline: as §1
Streptomyces coelicolor [3] = experiment: Antimicrobial activity against Streptomyces coelicolor B725 harboring trpRS1 ORF after 48 hrs; details: B725, 48 h
Outline: (§2)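 Agar MIC in S. coelicolor trpRS1-null strain B725. Each ORF is cloned into pIJ10257 under the constitutive ermE* promoter for equalized expression. Growth is on Difco nutrient agar with indolmycin at the indicated concentrations, 30C, 48 h. MIC is the concentration that inhibits growth.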

Streptomyces avermitilis = experiment: Antimicrobial activity against Streptomyces avermitilis harboring trpRS1 homolog after 48 hrs; outline: as §1
Streptomyces griseus = experiment: Antimicrobial activity against Streptomyces griseus after 48 hrs; outline: as §1
Streptomyces coelicolor [4] = experiment: Antimicrobial activity against Streptomyces coelicolor B725 harboring trpRS2 ORF after 48 hrs; details: B725, 48 h; outline: as §2
Streptomyces coelicolor [5] = experiment: Antimicrobial activity against Streptomyces coelicolor B725 harboring trpRS2 L9F mutant ORF after 48 hrs; details: B725, 48 h; outline: as §2
Streptomyces coelicolor [6] = experiment: Antimicrobial activity against Streptomyces coelicolor B725 harboring trpRS2 H48Q mutant ORF after 48 hrs; details: B725, 48 h; outline: as §2
Streptomyces coelicolor [7] = experiment: Antimicrobial activity against Streptomyces coelicolor B725 harboring trpRS2 H48N mutant ORF after 48 hrs; details: B725, 48 h; outline: as §2
Streptomyces coelicolor [8] = experiment: Antimicrobial activity against Streptomyces coelicolor B725 harboring trpRS2 Q13K mutant ORF after 48 hrs; details: B725, 48 h; outline: as §2
Streptomyces coelicolor [9] = experiment: Antimicrobial activity against Streptomyces coelicolor B725 harboring trpRS2 L9F/Q13K mutant ORF after 48 hrs; details: B725, 48 h; outline: as §2
Streptomyces coelicolor [10] = experiment: Antimicrobial activity against Streptomyces coelicolor B725 harboring trpRS2 L9F/H48Q mutant ORF after 48 hrs; details: B725, 48 h; outline: as §2
Streptomyces coelicolor [11] = experiment: Antimicrobial activity against Streptomyces coelicolor B725 harboring trpRS2 locus after 48 hrs; details: B725, 48 h
Outline: (§3)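 Agar MIC in trpRS1-null S. coelicolor B725 carrying the trpRS2 locus (93 nt upstream to 96 nt downstream of the ORF, with or without point mutations) […]. Plates are Difco nutrient agar with indicated indolmycin levels, read for growth after 48 h at 30C.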

Streptomyces coelicolor [12] = experiment: Antimicrobial activity against Streptomyces coelicolor B725 harboring trpRS2 C(-17)A locus after 48 hrs; details: B725, 48 h; outline: as §3
Streptomyces coelicolor [13] = experiment: Antimicrobial activity against Streptomyces coelicolor B725 harboring trpRS2 C(-17)A/L9F locus after 48 hrs; details: B725, 48 h; outline: as §3
Streptomyces coelicolor [14] = experiment: Antimicrobial activity against Streptomyces coelicolor B725 harboring trpRS2 C(-17)A/H48Q locus after 48 hrs; details: B725, 48 h; outline: as §3
Streptomyces coelicolor [15] = experiment: Antimicrobial activity against Streptomyces coelicolor B725 harboring trpRS2 G(-13)T locus after 48 hrs; details: B725, 48 h; outline: as §3
Streptomyces coelicolor [16] = experiment: Antimicrobial activity against Streptomyces coelicolor B725 harboring trpRS2 G(-13)T/L9F locus after 48 hrs; details: B725, 48 h; outline: as §3
Streptomyces coelicolor [17] = experiment: Antimicrobial activity against Streptomyces coelicolor B725 harboring trpRS2 G(-13)T/H48Q locus after 48 hrs; details: B725, 48 h; outline: as §3
Streptomyces coelicolor [18] = experiment: Ratio of MIC for Streptomyces coelicolor B725 harboring trpRS2 ORF to MIC for Streptomyces coelicolor B725
Outline: (§4)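 Fold increase is the indolmycin MIC of each construct-bearing B725 strain (ermE* promoter) divided by the MIC of the parent trpRS1-null B725. Both MICs come from Difco nutrient agar plates containing indolmycin, read for growth after 2 days at 30C.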

Streptomyces coelicolor [19] = experiment: Ratio of MIC for Streptomyces coelicolor B725 harboring trpRS2 L9F mutant ORF to MIC for Streptomyces coelicolor B725; outline: as §4
Streptomyces coelicolor [20] = experiment: Ratio of MIC for Streptomyces coelicolor B725 harboring trpRS2 H48Q mutant ORF to MIC for Streptomyces coelicolor B725; outline: as §4
Streptomyces coelicolor [21] = experiment: Ratio of MIC for Streptomyces coelicolor B725 harboring trpRS2 H48N mutant ORF to MIC for Streptomyces coelicolor B725; outline: as §4
Streptomyces coelicolor [22] = experiment: Ratio of MIC for Streptomyces coelicolor B725 harboring trpRS2 Q13K mutant ORF to MIC for Streptomyces coelicolor B725; outline: as §4
Streptomyces coelicolor [23] = experiment: Ratio of MIC for Streptomyces coelicolor B725 harboring trpRS2 L9F/Q13K mutant ORF to MIC for Streptomyces coelicolor B725; outline: as §4
Streptomyces coelicolor [24] = experiment: Ratio of MIC for Streptomyces coelicolor B725 harboring trpRS2 L9F/H48Q mutant ORF to MIC for Streptomyces coelicolor B725; outline: as §4
Streptomyces coelicolor [25] = experiment: Ratio of MIC for Streptomyces coelicolor B725 harboring trpRS2 locus to MIC for Streptomyces coelicolor B725; outline: as §4
Streptomyces coelicolor [26] = experiment: Ratio of MIC for Streptomyces coelicolor B725 harboring trpRS2 C(-17)A locus to MIC for Streptomyces coelicolor B725; outline: as §4
Streptomyces coelicolor [27] = experiment: Ratio of MIC for Streptomyces coelicolor B725 harboring trpRS2 C(-17)A/L9F locus to MIC for Streptomyces coelicolor B725; outline: as §4
Streptomyces coelicolor [28] = experiment: Ratio of MIC for Streptomyces coelicolor B725 harboring trpRS2 C(-17)A/H48Q locus to MIC for Streptomyces coelicolor B725; outline: as §4
Streptomyces coelicolor [29] = experiment: Ratio of MIC for Streptomyces coelicolor B725 harboring trpRS2 G(-13)T locus to MIC for Streptomyces coelicolor B725; outline: as §4
Streptomyces coelicolor [30] = experiment: Ratio of MIC for Streptomyces coelicolor B725 harboring trpRS2 G(-13)T/L9F locus to MIC for Streptomyces coelicolor B725; outline: as §4
Streptomyces coelicolor [31] = experiment: Ratio of MIC for Streptomyces coelicolor B725 harboring trpRS2 G(-13)T/H48Q locus to MIC for Streptomyces coelicolor B725; outline: as §4
Streptomyces coelicolor [32] = experiment: Ratio of MIC for Streptomyces coelicolor B725 overexpressing tryptophanyl-tRNA synthetase gene to MIC for Streptomyces coelicolor B725; outline: as §4

## CNC1=NC(=O)[C@H]([C@H](C)c2c[nH]c3ccccc23)O1 [INDOMYCIN]
Streptomyces coelicolor [1]
  MIC: > 150 µg/mL
Streptomyces coelicolor [2]
  MIC: 0.25 µg/mL (≈ 0.972 µM)
Streptomyces coelicolor [3]
  MIC: 10 µg/mL (≈ 38.9 µM)
Streptomyces avermitilis
  MIC: 5 µg/mL (≈ 19.4 µM)
Streptomyces griseus
  MIC: 15 µg/mL (≈ 58.3 µM)
Streptomyces coelicolor [4]
  MIC: 0.25 µg/mL (≈ 0.972 µM)
Streptomyces coelicolor [5]
  MIC: 5 µg/mL (≈ 19.4 µM)
Streptomyces coelicolor [6]
  MIC: > 75 µg/mL
Streptomyces coelicolor [7]
  MIC: > 75 µg/mL
Streptomyces coelicolor [8]
  MIC: 3 µg/mL (≈ 11.7 µM)
Streptomyces coelicolor [9]
  MIC: 8 µg/mL (≈ 31.1 µM)
Streptomyces coelicolor [10]
  MIC: > 75 µg/mL
Streptomyces coelicolor [11]
  MIC: 0.25 µg/mL (≈ 0.972 µM)
Streptomyces coelicolor [12]
  MIC: 2 µg/mL (≈ 7.77 µM)
Streptomyces coelicolor [13]
  MIC: 5 µg/mL (≈ 19.4 µM)
Streptomyces coelicolor [14]
  MIC: > 75 µg/mL
Streptomyces coelicolor [15]
  MIC: 5 µg/mL (≈ 19.4 µM)
Streptomyces coelicolor [16]
  MIC: 12 µg/mL (≈ 46.6 µM)
Streptomyces coelicolor [17]
  MIC: > 75 µg/mL
Streptomyces coelicolor [18]
  fold change (FC): 1
Streptomyces coelicolor [19]
  fold change (FC): 20
Streptomyces coelicolor [20]
  fold change (FC): >300
Streptomyces coelicolor [21]
  fold change (FC): >300
Streptomyces coelicolor [22]
  fold change (FC): 12
Streptomyces coelicolor [23]
  fold change (FC): 32
Streptomyces coelicolor [24]
  fold change (FC): >300
Streptomyces coelicolor [25]
  fold change (FC): 1
Streptomyces coelicolor [26]
  fold change (FC): 8
Streptomyces coelicolor [27]
  fold change (FC): 20
Streptomyces coelicolor [28]
  fold change (FC): >300
Streptomyces coelicolor [29]
  fold change (FC): 20
Streptomyces coelicolor [30]
  fold change (FC): 48
Streptomyces coelicolor [31]
  fold change (FC): >300
Streptomyces coelicolor [32]
  fold change (FC): 60
